Laboratory results from PMC3428514 (Molecular cell, 2012).
Peptide text beside a SMILES is read from it.

Tests used:
caspase-8 = caspase-8 (Homo sapiens, UniProt Q14790); assay: caspase-8 dimerization by Superdex 200 gel filtration; type: biochemical; conditions: 10 μM, 15 minutes at 30°C
Method in brief: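 Recombinant caspase-8 (100 nM) incubated 15 min at 30°C with test compound at 10 μM, DMSO, or 10 μM Ac-VAD-CHO, then run on Superdex 200 gel filtration. Collected fractions analysed by SDS-PAGE with Coomassie Blue staining, and caspase activity measured in each fraction.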

Cdc25B = conditions: read-out: IC50, Cdc25B; ref Vogt et al., 2003; cited from earlier work
X-IAP = conditions: read-out: IC50, X-IAP; ref Glover et al., 2003; cited from earlier work

caspase-8, sequence (Q14790 217-479, species assumed): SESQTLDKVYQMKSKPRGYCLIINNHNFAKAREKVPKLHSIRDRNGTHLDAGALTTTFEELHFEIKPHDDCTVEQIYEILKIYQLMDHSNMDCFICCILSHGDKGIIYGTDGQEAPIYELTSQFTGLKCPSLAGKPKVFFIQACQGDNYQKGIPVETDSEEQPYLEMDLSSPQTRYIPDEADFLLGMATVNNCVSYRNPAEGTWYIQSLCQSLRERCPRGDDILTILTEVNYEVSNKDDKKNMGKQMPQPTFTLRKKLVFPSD

| effect on caspase-8 dimerization (caspase-8) | Compound | IC50 (Cdc25B) [µM] | IC50 (X-IAP) [µM] |
| --- | --- | --- | --- |
| shift to the dimeric species | CC(=O)N[C@H](C(=O)N[C@@H](C)C(=O)N[C@H](C=O)CC(=O)O)C(C)C [Ac-VAD-CHO] (Ac-Val-Ala-Asp-aldehyde) | – | – |
| – | CSC(=S)NN=C(c1ccccn1)c1ccccn1.[Cu][Br] [Comp-C] | > 10 | > 10 |
